Drawing on ChEMBL document CHEMBL1123176, “Synthesis and antitumor activity of cyclophosphamide analogues. 4. Preparation, kinetic studies, and anticancer screening of "phenylketophosphamide" and similar compounds related to the cyclophosphamide metabolite aldophosphamide” (1986), this text covers T/C, Survivors and ILS for five compounds.

The subject of experiment [1] is Mus musculus. Put plainly: Compound was ested for antitumor activity against Lewis lung carcinoma cells implanted in male CD2F1 mice at a dose of 200x2 mg/kg. It is filed as functional.
In experiment [2] the test system is Mus musculus. Put plainly: Number of survivors on the toxicity day (day = 5) at a dose of 25x1 mg/kg; 5/6. It is filed as functional.
Experiment [3] deals with Mus musculus. Put plainly: Number of survivors on the toxicity day (day = 5) at a dose of 50x1 mg/kg; 6/6. It is filed as functional.
Experiment [4] has as its system Mus musculus. Put plainly: Increased life span against L1210 lymphoid leukemia cells in male BDF1 mice at a dose of 15 mg/kg. It is filed as functional. Put shortly: (§1)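 Male BDF1 mice, 6 weeks old, implanted ip with 1 × 10^5 L1210 lymphoid leukemia cells on day 0. Dosing was a single ip dose on day 2 in 10% Me2SO, except where noted: x7 schedules given ip on days 2 through 8; some arms given po; some arms in saline vehicle. Read-outs were % increased life span and survivors on day 60; some runs were duplicated.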

For experiment [5], the system named is Mus musculus. Put plainly: Number of survivors on the toxicity day (day = 5) at a dose of 100x1 mg/kg; 6/6. Format: functional.
Experiment [6] has as its system Mus musculus. Put plainly: Compound was ested for antitumor activity against Lewis lung carcinoma cells implanted in male C57BL mice at a dose of 100 mg/kg. Format: functional.
Experiment [7] relates to Mus musculus. Put plainly: Compound was ested for antitumor activity against Lewis lung carcinoma cells implanted in female CD2F1 mice at a dose of 50x2 mg/kg. Format: functional.
Experiment [8] has as its system Mus musculus. Put plainly: Increased life span against L1210 lymphoid leukemia cells in male BDF1 mice at a dose of 5x7 mg/kg. It is filed as functional. Put shortly: as §1
For experiment [9], the system named is Mus musculus. Put plainly: Increased life span against L1210 lymphoid leukemia cells in male BDF1 mice at a dose of 50 mg/kg. It is filed as functional. Put shortly:
as §1

Experiment [10] has as its system Mus musculus. Put plainly: Compound was ested for antitumor activity against Lewis lung carcinoma cells implanted in CD2F1 female mice at a dose of 25x2 mg/kg. It is filed as functional.
Experiment [11] relates to Mus musculus. Put plainly: Number of survivors on the toxicity day (day = 5) at a dose of 200x1 mg/kg; 5/6. Format: functional.
The test system of experiment [12] is Mus musculus. Put plainly: Number of survivors on day 60 at a dose of 7.5 mg/kg; 0/7. It is filed as functional. The gist of the method:
as §1

Experiment [13] relates to Mus musculus. Put plainly: Number of survivors on day 60 at a dose of 50 mg/kg; 0/7. Format: functional. Put shortly: as §1
Experiment [14] has as its system Mus musculus. Put plainly: Increased life span against L1210 lymphoid leukemia cells in male BDF1 mice at a dose of 25 mg/kg. Format: functional. Put shortly: as §1
Experiment [15] has as its system Mus musculus. Put plainly: Increased life span against L1210 lymphoid leukemia cells in male BDF1 mice at a dose of 7.5 mg/kg. It is filed as functional. Put shortly:
as §1

The subject of experiment [16] is Mus musculus. Put plainly: Increased life span against L1210 lymphoid leukemia cells in male BDF1 mice at a dose of 20x7 mg/kg. Format: functional. The gist of the method: as §1
Experiment [17] deals with Mus musculus. Put plainly: Compound was ested for antitumor activity against Lewis lung carcinoma cells implanted in female CD2F1 mice at a dose of 200x2 mg/kg; T=Toxic doxe. It is filed as functional, organism-based.
In experiment [18] the test system is Mus musculus. Put plainly: Compound was ested for antitumor activity against Lewis lung carcinoma cells implanted in male CD2F1 mice at a dose of 5x6 mg/kg. Format: functional.
For experiment [19], the system named is Mus musculus. Put plainly: Increased life span against L1210 lymphoid leukemia cells in male BDF1 mice at a dose of 30 mg/kg. It is filed as functional. Put shortly: as §1
The subject of experiment [20] is Mus musculus. Put plainly: Compound was ested for antitumor activity against Lewis lung carcinoma cells implanted in male CD2F1 mice at a dose of 400x2 mg/kg; Toxic doxe. Format: functional, organism-based.
For experiment [21], the system named is Mus musculus. Put plainly: Number of survivors on day 60 at a dose of 25 mg/kg; 0/7. It is filed as functional. Put shortly: as §1
For experiment [22], the system named is Mus musculus. Put plainly: Number of survivors on the toxicity day (day = 5) at a dose of 200x1 mg/kg; 6/6. Format: functional.
Experiment [23] has as its system Mus musculus. Put plainly: Increased life span against L1210 lymphoid leukemia cells in male BDF1 mice at a dose of 100 mg/kg. It is filed as functional. The conditions noted are these: for ILS at 100 mg/kg: Mus musculus, BDF1, L1210, dose 100 mg/kg. The gist of the method: as §1
For experiment [24], the system named is Mus musculus. Put plainly: Number of survivors on the toxicity day (day = 21) at a dose of 100x1 mg/kg; 5/7. Format: functional.
In experiment [25] the test system is Mus musculus. Put plainly: Compound was ested for antitumor activity against Lewis lung carcinoma cells implanted in male CD2F1 mice at a dose of 100x2 mg/kg. Format: functional.
For experiment [26], the system named is Mus musculus. Put plainly: Number of survivors on the toxicity day (day = 5) at a dose of 400x1 mg/kg; 5/6. It is filed as functional.
Experiment [27] concerns Mus musculus. Put plainly: Number of survivors on day 60 at a dose of 5 x 7 ip administration day 2 through day. Format: functional. Put shortly:
as §1

Experiment [28] has as its system Mus musculus. Put plainly: Increased life span against L1210 lymphoid leukemia cells in male BDF1 mice at a dose of 10x7 mg/kg. It is filed as functional. Put shortly:
as §1

Experiment [29] relates to Mus musculus. Put plainly: Compound was ested for antitumor activity against Lewis lung carcinoma cells implanted in female CD2F1 mice at a dose of 100x2 mg/kg. It is filed as functional.
Experiment [30] deals with Mus musculus. Put plainly: Increased life span against L1210 lymphoid leukemia cells in male BDF1 mice at a dose of 200 mg/kg. Format: functional. The settings on record: for ILS at 200 mg/kg: Mus musculus, BDF1, L1210. Put shortly:
as §1

The test system of experiment [31] is Mus musculus. Put plainly: Number of survivors on day 60 at a dose of 400 mg/kg; 7/7. It is filed as functional. The gist of the method: as §1
In experiment [32] the test system is Mus musculus. Put plainly: Increased life span against L1210 lymphoid leukemia cells in male BDF1 mice at a dose of 400 mg/kg. Format: functional. The settings on record: for ILS at 400 mg/kg: Mus musculus, BDF1, L1210. Put shortly:
as §1

Experiment [33] deals with Mus musculus. Put plainly: Number of survivors on day 60 at a dose of 200 mg/kg; 0/7. Format: functional. Put shortly: as §1
Experiment [34] deals with Mus musculus. Put plainly: Number of survivors on day 60 at a dose of 100 mg/kg; 0/7. Format: functional. The gist of the method:
as §1

The subject of experiment [35] is Mus musculus. Put plainly: Compound was ested for antitumor activity against Lewis lung carcinoma cells implanted in female CD2F1 mice at a dose of 62.5x1 mg/kg. Format: functional.
Experiment [36] deals with Mus musculus. Put plainly: Number of survivors on the toxicity day (day = 15) at a dose of 125 x1 mg/kg; 6/6. It is filed as functional.
The test system of experiment [37] is Mus musculus. Put plainly: Number of survivors on the toxicity day (day = 15) at a dose of 500x1 mg/kg; 5/6. It is filed as functional.
The subject of experiment [38] is Mus musculus. Put plainly: Number of survivors on the toxicity day (day = 15) at a dose of 62.5x1 mg/kg; 6/6. Format: functional.
The test system of experiment [39] is Mus musculus. Put plainly: Number of survivors on day 60 at a dose of 400 mg/kg; 5/7. Format: functional. The gist of the method: as §1
In experiment [40] the test system is Mus musculus. Put plainly: Compound was ested for antitumor activity against Lewis lung carcinoma cells implanted in female CD2F1 mice at a dose of 250x1 mg/kg. Format: functional.
Experiment [41] concerns Mus musculus. Put plainly: Compound was ested for antitumor activity against Lewis lung carcinoma cells implanted in female CD2F1 mice at a dose of 125 x1 mg/kg. It is filed as functional.
Experiment [42] relates to Mus musculus. Put plainly: Compound was ested for antitumor activity against Lewis lung carcinoma cells implanted in female CD2F1 mice at a dose of 500x1 mg/kg. Format: functional.
The subject of experiment [43] is Mus musculus. Put plainly: Number of survivors on the toxicity day (day = 15) at a dose of 250x1 mg/kg; 6/6. It is filed as functional.
The subject of experiment [44] is Mus musculus. Put plainly: Number of survivors on day 60 at a dose of 200 mg/kg; 1/7. Format: functional. The gist of the method: as §1
In experiment [45] the test system is Mus musculus. Put plainly: Number of survivors on the toxicity day (day = 15) at a dose of 100x1 mg/kg. It is filed as functional.
In experiment [46] the test system is Mus musculus. Put plainly: Number of survivors on day 60 at a dose of 400 mg/kg; 0/7. Format: functional. Put shortly:
as §1

A word on the T/C: it is the result in the treated group divided by that in the control group, in per cent. For `NP(=O)(OCCC(=O)c1ccccc1)N(CCCl)CCCl` (stereo unspecified), the T/C with Mus musculus [1] is 89%; in the experiment on Mus musculus [6] it was 63%; in the experiment on Mus musculus [7] it was 223%; in the experiment on Mus musculus [10], 163%; with Mus musculus [17], “Toxic”; in the experiment on Mus musculus [18], 106%. The results for the T/C entry with Mus musculus [20], in the experiment on Mus musculus [25] and with Mus musculus [29] were “Toxic”, 221% and 92%, respectively. Also, the Survivors stood at 5 with Mus musculus [2]; 6 with Mus musculus [3]; 6 in the experiment with Mus musculus [5]; 5 in the experiment with Mus musculus [11]; 0 in the experiment on Mus musculus [12]; 0 in the experiment with Mus musculus [13]. The Survivors turned out to be 0 in the experiment with Mus musculus [21]; 6 with Mus musculus [22]; 5 in the experiment on Mus musculus [24]; 5 with Mus musculus [26]; 0 in the experiment with Mus musculus [27]. For the same compound, the ILS at 15 mg/kg in the experiment with Mus musculus [4] is 16.3%. The ILS came to 20.6 in the experiment with Mus musculus [8], 58.8 with Mus musculus [16] and 29.7 in the experiment with Mus musculus [28]. In the experiment on Mus musculus [9], the ILS at 50 mg/kg was determined as 43.9%. For the same compound, the ILS at 25 mg/kg with Mus musculus [14] worked out at 22.9%. The ILS at 7.5 mg/kg in the experiment on Mus musculus [15] stood at 10.7%. Also, the ILS at 30 mg/kg in the experiment with Mus musculus [19] is 35.1%. In addition, in the experiment on Mus musculus [23], the ILS at 100 mg/kg is -34%.
For the compound `O=P1(NCCCl)OCCCN1CCCl` (stereo unspecified) [IFOSFAMIDE], the ILS with Mus musculus [30] is given as 99.8; with Mus musculus [32], above 617. In addition, the Survivors in the experiment on Mus musculus [31] is recorded as 7; in the experiment on Mus musculus [13], 0; in the experiment on Mus musculus [33] it was 0; in the experiment on Mus musculus [34] it was 0.
`O=C(CCOP(=O)(NCCCl)NCCCl)c1ccccc1`: the T/C was determined as 117% with Mus musculus [35], 165% with Mus musculus [40], 138% in the experiment with Mus musculus [41] and 291% in the experiment with Mus musculus [42]. Also, the Survivors in the experiment on Mus musculus [36] is 6; in the experiment on Mus musculus [37] it was 5; with Mus musculus [38], 6; in the experiment with Mus musculus [39], 5; in the experiment on Mus musculus [13], 0; in the experiment with Mus musculus [43], 6. For the same compound, the Survivors was 1 in the experiment on Mus musculus [44] and 0 in the experiment on Mus musculus [34]. The ILS at 50 mg/kg in the experiment on Mus musculus [9] worked out at 20.2%. The ILS at 100 mg/kg in the experiment on Mus musculus [23] came to 51.7%. For the same compound, in the experiment on Mus musculus [32], the ILS at 400 mg/kg is above 443%.
As to `O=P1(N(CCCl)CCCl)NCCCO1` (stereo unspecified) [CYCLOPHOSPHAMIDE ANHYDROUS], the Survivors was determined as 7 in the experiment with Mus musculus [45] and 0 in the experiment on Mus musculus [34]. The ILS at 200 mg/kg in the experiment on Mus musculus [30] was above 423%. Further, in the experiment on Mus musculus [23], the ILS at 100 mg/kg was found to be 59.6%. Also, in the experiment on Mus musculus [23] (dose 100 mg/kg), the ILS is given as 52.9%.
Take `O=C(CCOP(=O)(NCCCl)N(CCCl)CCCl)c1ccccc1` (stereo unspecified): the ILS at 200 mg/kg in the experiment on Mus musculus [30] amounted to 60.6%. In addition, the ILS at 100 mg/kg with Mus musculus [23] was 29.9%. Besides, in the experiment on Mus musculus [32], the ILS at 400 mg/kg was -19.7%. The Survivors in the experiment with Mus musculus [33], in the experiment on Mus musculus [46] and with Mus musculus [34] was 0 in each case.
